Assay results collected from several papers.
Lines come from different studies, so protocols differ.
Method: competition with immobilised ligand
RPS6KA2 N-terminal kinase domain: Ribosomal protein S6 kinase alpha-2, N-terminal kinase domain (RPS6KA2, Homo sapiens, UniProt Q15349)
RPS6KA2 C-terminal kinase domain: Ribosomal protein S6 kinase alpha-2, C-terminal kinase domain (RPS6KA2, Homo sapiens, UniProt Q15349)

`COc1cnc(Nc2cccc(S(N)(=O)=O)c2)nc1N1CCN(c2ccccc2)CC1` gave a remaining binding of 93% (RPS6KA2 N-terminal kinase domain; binding; 1 µM).
`CCOCCn1cc(C(=O)Nc2ccc(-n3nc(-c4cccnc4)cc3C(F)(F)F)cn2)ccc1=O` gave a remaining binding of 84% (RPS6KA2 N-terminal kinase domain; cell-free assay; 1 µM).
`O=C(NCCCN1CCOCC1)c1ccc(Nc2ncc(Cl)c(-c3ccc(Cl)s3)n2)cc1` has a remaining binding of 63% (RPS6KA2 C-terminal kinase domain; binding; 1 µM).
For `C=CC(=O)N1CCC(C(=O)NCC(=O)N2CCN(c3nc(-c4cnc(N)nc4C(F)F)nc(N4CCOCC4)n3)CC2)CC1`, the remaining binding was 93% (RPS6KA2 C-terminal kinase domain; binding; 1 µM).
For `N[C@@H]1CCN(c2nccc(-c3cnn4ncccc34)n2)C1`, the remaining binding was 100% (RPS6KA2 C-terminal kinase domain; binding; 1 µM).
With `COc1ccc2cc(OCC3(C(=O)O)CN(C(=O)c4ccc(F)cc4)C3)ccc2c1` the remaining binding was 100% (RPS6KA2 C-terminal kinase domain; cell-free assay; 1 µM).
With `CCN1CCN(Cc2ccc(C(=O)Nc3ccc(C)c(Oc4ccc5c(c4)CC(=O)N5)c3)cc2C(F)(F)F)CC1` the remaining binding was 91% (RPS6KA2 C-terminal kinase domain; binding; 1 µM).
`COc1cnc(Nc2cccc(S(N)(=O)=O)c2)nc1N1CCN(c2ccccc2)C(=O)C1` gave a remaining binding of 100% (RPS6KA2 C-terminal kinase domain; binding; 1 µM).
`O=C(NCCCN1CCOCC1)c1ccc(Nc2nccc(-c3cc4ccccc4s3)n2)cc1` gave a remaining binding of 16% (RPS6KA2 C-terminal kinase domain; binding; 1 µM).
The remaining binding of `c1cncc(-c2cccc(Nc3nccc(NC4CCCCC4)n3)c2)c1` is reported as 44% (RPS6KA2 N-terminal kinase domain; binding; 10 µM).
`CN(c1nccc(-c2cnn3ncccc23)n1)C1CC1` has a remaining binding of 100% (RPS6KA2 C-terminal kinase domain; binding; 1 µM).
`O=C(NCC1CCOCC1)c1n[nH]cc1NC(=O)c1c(F)cccc1F` has a remaining binding of 100% (RPS6KA2 C-terminal kinase domain; binding; 1 µM).
`CC(C)CC(=O)N1CCc2nc(-c3ccc(Br)cc3)nc(N(C)Cc3ccccc3)c2C1` has a remaining binding of 100% (RPS6KA2 C-terminal kinase domain; cell-free assay; 0.1 µM).
For `Cc1cnn2ncc(-c3ccnc(N(C)C)n3)c2c1`, the remaining binding was 100% (RPS6KA2 C-terminal kinase domain; binding; 1 µM).
For `O=C(c1ccc(Nc2ncc(Cl)c(-c3ccc(Cl)s3)n2)cc1)N1CCC(N2CCCC2)CC1`, the remaining binding was 71% (RPS6KA2 C-terminal kinase domain; binding; 1 µM).
The remaining binding of `CC1CCCN1c1nccc(-c2cnn3ncccc23)n1` (stereo not shown) is reported as 100% (RPS6KA2 N-terminal kinase domain; binding; 1 µM).
The remaining binding of `C[C@@H](c1ccc(-n2cnc3c(N)ncnc32)cc1)N1CCc2nn(C)c(Cc3ccccc3)c2C1=O` is reported as 96% (RPS6KA2 N-terminal kinase domain; binding; 0.1 µM).
`CNC(=O)[C@@H]1CC[C@@H](n2c(-c3ccc4cnccc4c3)nc3ccc(C(=O)NCc4cccc(C(N)=O)c4)cc32)C1` has a remaining binding of 91% (RPS6KA2 C-terminal kinase domain; binding; 1 µM).
For `Nc1ncc2c(n1)-c1c([nH]c3ccc(C#CC4CC4)cc13)CCCC2`, the remaining binding was 91% (RPS6KA2 N-terminal kinase domain; binding; 1 µM).
`COc1ncc2cc3ccccc3nc2c1C#N` has a remaining binding of 94% (RPS6KA2 C-terminal kinase domain; cell-free assay; 5 µM).
`COc1ccc2c(O[C@@H]3C[C@H]4C(=O)N[C@]5(C(=O)O)CC5/C=C\CCCCC[C@H](NC(=O)OC5CCCC5)C(=O)N4C3)cc(-c3csc(NC(=O)C(C)C)n3)nc2c1C` (stereo partly shown) has a remaining binding of 100% (RPS6KA2 C-terminal kinase domain; cell-free assay; 1 µM).
`CN(CCCC(F)(F)F)c1nccc(-c2cnn3ncccc23)n1` gave a remaining binding of 86% (RPS6KA2 N-terminal kinase domain; binding; 1 µM).
The remaining binding of `COCCOc1nc(-c2ccc(Cl)nc2)nc2c1CN(C(=O)c1ncn3ccccc13)CC2` is reported as 100% (RPS6KA2 C-terminal kinase domain; cell-free assay; 0.1 µM).
The remaining binding of `FC(F)(F)Oc1cccc(-c2cnc3ccc(-c4ccncc4)nn23)c1` is reported as 82% (RPS6KA2 C-terminal kinase domain; binding; 5 µM).
For `CS(=O)(=O)c1cc(C2(NC(=O)c3cncc4c3cnn4-c3ccc(F)cc3)CC2)ccn1`, the remaining binding was 88% (RPS6KA2 C-terminal kinase domain; cell-free assay; 1 µM).
`CN(C)c1nccc(-c2cnn3ncccc23)n1` has a remaining binding of 100% (RPS6KA2 N-terminal kinase domain; binding; 1 µM).
The remaining binding of `CN1CCN(c2cnc3c(C4CCN(C(=O)c5ccc(OC(F)(F)F)cc5N)CC4)ncnc3c2)CC1` is reported as 100% (RPS6KA2 C-terminal kinase domain; cell-free assay; 1 µM).
For `Cc1cnc(Nc2ccc(C(=O)N3CCC(N4CCCC4)CC3)cc2)nc1-c1cc2ccccc2s1`, the remaining binding was 100% (RPS6KA2 N-terminal kinase domain; binding; 1 µM).
The remaining binding of `CN(C)c1nccc(-c2cnc3ncccn23)n1` is reported as 91% (RPS6KA2 C-terminal kinase domain; binding; 1 µM).
For `O=C(c1ccc(Nc2nccc(-c3cc4ccccc4s3)n2)cc1)N1CCC(N2CCCC2)CC1`, the remaining binding was 100% (RPS6KA2 N-terminal kinase domain; binding; 1 µM).
With `O=C(Nc1c[nH]nc1C(=O)NC1CCNCC1)c1cc(F)cc(F)c1` the remaining binding was 100% (RPS6KA2 N-terminal kinase domain; binding; 1 µM).
The remaining binding of `COc1cc(C(=O)N2CCC(N3CCN(C)CC3)CC2)ccc1Nc1ncc2c(n1)N(C)c1ccccc1C(=O)N2C` is reported as 7.5% (RPS6KA2 C-terminal kinase domain; binding; 10 µM).
The remaining binding of `CS(=O)(=O)N1CCCC(NC(=O)[C@H](CCC2CCCCC2)NC(=O)c2ccc(CNC(=O)c3cnc4ccccn34)cc2)C1` (stereo partly shown) is reported as 94% (RPS6KA2 C-terminal kinase domain; cell-free assay; 0.1 µM).
With `O=C(c1ccc(Nc2ncc(Cl)c(-c3cc4ccccc4s3)n2)cc1)N1CCC(N2CCCC2)CC1` the remaining binding was 100% (RPS6KA2 N-terminal kinase domain; binding; 1 µM).
